Measurements reported in PubChem BioAssay.
Values without a mark were called inactive. Records with an inconclusive call do not appear. Activity calls are given as the source filed them.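 The calls were made as follows, unless noted: active = RAM network inhibition above 8.4% in each of two replicates, 3 SD over the compound average; inconclusive = above 8.4% inhibition in only one replicate; inactive = 8.4% inhibition or less in each replicate.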

What was measured:
[1] = OD615 S. cerevisiae growth inhibition, permissive medium, pilot counter-assay, permissive growth control for S. cerevisiae lifespan shortening project (AID 705;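 active = growth inhibition above 25% in both replicates, a cutoff set 3 SD above the mean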); conditions: OD615, 24 h, at 10 µM, active compounds read high
In short: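 System: S. cerevisiae with engineered DeaD lifespan system / Measured by: absorbance (optical density) at 615 nm / Read-out: reduction in yeast growth (OD615) / Times: 4 h cell pre-growth, 24 h exposure at 30 °C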

[2] = Restrictive medium S. cerevisiae growth inhibition, OD615, pilot screen of yeast lifespan reduction project, restrictive growth control (AID 706;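 active = growth inhibition above a set limit, 3 SD over mean compound inhibition, in both replicates, cut at about 43% in these data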;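 also: modified DeaD lifespan yeast strain shifted to restrictive glucose medium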); conditions: OD615, 48 h, at 10 µM, active compounds read high
In short: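 System: Engineered S. cerevisiae DeaD strain | Buffer or medium: Glucose-based CSMM-D restrictive medium | Schedule: 4 h pre-incubation, 48 h exposure at 30 °C | Technique: Optical density at 615 nm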

[3] = viability gain of MRP-1-high H69AR cells under doxorubicin, pilot screen, MRP-1 activator project, CellTiter-Glo, duplicate (AID 807;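 active = viability increase at or above a cutoff of the median across tested compounds plus 3 SD, cut at about 8.5% in these data, passing the limit was not always enough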;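 also: compound pretreatment 18-22 h then 72 h combined with doxorubicin; 0% = doxorubicin alone and 100% = vehicle without doxorubicin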); conditions: H69AR viability with doxorubicin, CellTiter-Glo luminescence; at 10 µM; active compounds read high
[4] = growth suppression of beta-catenin knockout HCT116, pilot screen, human colon tumor cells (AID 823;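 active = cell viability at or below a set limit in both duplicate runs, the limit being the all-compound median minus 4 SD, cut at about 23% in these data, passing the limit was not always enough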;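 also: 0% = wells killed by 20 µM Hyamine and 100% = untreated DMSO cell wells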); conditions: CellTiter-Glo, 60 h, at 10 µM, active compounds read low
[5] = growth suppression of PTEN-deleted HCT116, pilot screen, cell-based, HCT116 clonal line, CellTiter-Glo (AID 824;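 active = viability at or below 27.92% in each of two runs, the all-compound median minus 4 SD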;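 also: 0% = 20 µM Hyamine control and 100% = vehicle cell control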); conditions: 60 h, at 10 µM, active compounds read low
[6] = inhibitors of the yeast RAM network, pilot screen, dse1pr::URA3 reporter, 5-FOA selection (AID 869;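 active = inhibition over a set limit, the all-compound mean plus 3 SD, in both replicate runs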;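 also: 0% = DMSO wells with no growth and 100% = 10 µM 1-NA-PP1 with full growth; RAM network block rescues cells from 5-FOA so hits raise OD615 growth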); conditions: S. cerevisiae dse1pr::URA3 5-FOA growth, OD615, 2 d; at 10 µM; active compounds read high; strain carries analog-sensitive mutant Cbk1 kinase
[7] = RAM signaling pathway blockade in yeast – S. cerevisiae, Pdr1DBD-CYC8 efflux-inhibited sensitized strain, primary screen (AID 1298);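 also: 0% = DMSO untreated cells without growth and 100% = 10 µM 1-NA-PP1 full growth; higher means more yeast growth rescued from 5-FOA killing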; conditions: S. cerevisiae cbk1-as DSE1-URA3 strain, 5-FOA growth OD615, 2 d; at 50 µM; active compounds read high

Row | Compound | growth inhibition [1] [%] | growth inhibition [2] [%] | viability increase [3] [%] | viability [4] | viability [5] | inhibition [6] [%] | RAM network inhibition [7] [%]
1 | Cc1sc2ncn(CC(=O)NCc3ccccn3)c(=O)c2c1S(=O)(=O)N1CCOCC1 | -11.7 | -5.54 | 1.3 | 101% | 99.5% | 0.485 | 3.01
2 | CC(=NCCc1ccccc1)C1=C(O)CSC1=O | -3.27 | -6.07 | -1.75 | 99.4% | 96.3% | 0.97 | 1
3 | COC(=O)c1ccc(OCC(O)CN(CC(C)C)CC(C)C)cc1 (configuration not stated) | -3.55 | -4.33 | -1.4 | 76.1% | 86.4% | 1.47 | 2.82
4 | CCOc1ccc(-c2nc(CSc3nncs3)cs2)cc1OC | 4.37 | 16.2 | -3.61 | 84.1% | 82% | 0.655 | 5.42
5 | O=S(=O)(Nc1ccc(-c2nc3cccnc3s2)cc1)c1cccs1 | -4.44 | -6.65 | -1.73 | 110% | 95.6% | 1.79 | 3.74
6 | C/C(=C1/SC(N2CCOCC2)=NC1=O)c1ccc(Br)cc1 | -1.67 | 3.21 | -1.99 | 94.5% | 101% | 1.26 | 0.72
7 | Cn1c(=O)c2c(nc(-n3ccnc3)n2Cc2ccc(Cl)cc2Cl)n(C)c1=O | -10.2 | -2.64 | -4.31 | 89.2% | 80.4% | 1.17 | 5.62
8 | Nn1c(SCc2nc3ccccc3[nH]2)nnc1-c1cccnc1 | 4.54 | 14.9 | -2.44 | 90.2% | 95.7% | 1.13 | 1.82
9 | COc1cccc2cc3c(=O)n(-c4ccccc4)nc-3oc12 | -29.6 | -20.8 | -7.1 | 97.2% | 92.1% | 2.73 | 3.19
10 | O=C(c1cc2ccccn2n1)N1CCN(c2ccccn2)CC1 | -2.62 | 7.25 | 2.16 | 103% | 106% | 0.94 | 4.4
11 | CCOCCCNC(=O)C(NC(=O)CC1NC(=O)NC1=O)c1ccc(Cl)cc1 (configuration not stated) | -4.46 | 1.68 | 0.89 | 107% | 96.1% | 2.61 | 1.81
12 | CC1CN(CCC(=O)Nc2ccc3c(c2)CCC3)CC(C)O1 (configuration not stated) | -3.75 | -3.82 | -0.55 | 97.5% | 93% | 0.995 | 6.16
13 | CCOC(=O)c1ccc(N2C(=O)C3ON(c4ccccc4)C(c4ccco4)C3C2=O)cc1 (configuration not stated) | -17.9 | 5.19 | -4.17 | 102% | 93.4% | 1.73 | 4.07
14 | Cc1nn(-c2ccccc2)c(C)c1NC(=O)Cc1cccs1 | -10.7 | -4.28 | -2.07 | 95.2% | 92.1% | 1.18 | 1.1
15 | CC1CCc2nn(CC(=O)NCc3ccco3)cc2C1 (configuration not stated) | 8.89 | 2.02 | -3.13 | 92.7% | 88.2% | 2.08 | 5.3
16 | CCOC(=O)C1CCCN(C(=O)c2cn(CC(C)C)c(=O)c3cc(OC)c(OC)cc23)C1 (configuration not stated) | -8.41 | -15.7 | -3.43 | 97% | 95% | 0.555 | 0.93
17 | COc1ccc(C2C(C(=O)N3CCN(c4ccc(OC)cc4)CC3)c3ccccc3C(=O)N2C)cc1 (configuration not stated) | 1.52 | -0.315 | -0.98 | 60.6% | 61.9% | 0.215 | 0.86
18 | CCN1CCN(C(=O)CS(=O)(=O)Cc2nc(-c3ccc(C)cc3)oc2C)CC1 | -5.05 | 3.62 | -0.17 | 85.2% | 87.8% | 0.805 | 2.7

Row | Compound | growth inhibition [1] [%] | growth inhibition [2] [%] | viability increase [3] [%] | viability [4] | viability [5] | inhibition [6] [%] | RAM network inhibition [7] [%]
19 | COc1cccc2c(=O)n(CC(=O)NC3CCCC3)ccc12 | -19.3 | -5.62 | -1.22 | 99.1% | 94% | -0.215 | 3.83
20 | Cc1cc(Nc2cccc(Cl)c2C)n2ncnc2n1 | -2.94 | -1.32 | -1.11 | 94.2% | 95% | 2.26 | 2.35
21 | COc1c(Cl)cc(-c2noc(C)c2C(=O)NCc2ccc3c(c2)OCO3)cc1Cl | -16.4 | -10.4 | -1.08 | 89% | 84% | 1.19 | 4.27
22 | c1nc(N2CCNCC2)c2sc3nc(N4CCOCC4)c4c(c3c2n1)CCC4 | -0.055 | 6.55 | -6.75 | 2.54% (active) | 1.69% (active) | 2.3 | 7.31
23 | CCn1c(SCC(=O)NCCOc2ccccc2)nc2ccccc2c1=O | -0.73 | -21.3 | -1.87 | 93.8% | 92.6% | 1.08 | 4.35
24 | O=C(Cn1nc(Cc2cccnc2)c2ccccc2c1=O)N1CCN(c2ccccn2)CC1 | 4.64 | 2.73 | 0.48 | 94.8% | 100% | 0.985 | -0.56
25 | N#CC1=C2SCN(c3ccc(F)cc3)CN2C(=O)CC1c1cccc(F)c1 (configuration not stated) | 4.17 | 7.57 | -2.71 | 104% | 96.7% | 1.06 | 7.08
26 | Cn1c(=O)c2c(SCC(=O)NCc3ccco3)nc(CC(C)(C)C)nc2n(C)c1=O | -3.79 | -0.895 | -4.81 | 72.5% | 70.6% | 0.775 | 5.97
27 | COc1ccc(C(=O)O)cc1Nc1cc(C)nc2ncnn12 | 1.95 | -2.37 | -1.14 | 103% | 93% | 0.015 | 0.94
28 | c1ccc(N(c2ccccc2)c2nc(N3CCOCC3)nc(N3CCOCC3)n2)cc1 | 4.5 | -1.27 | -3.09 | 92.2% | 89.9% | 4.5 | 3.75
29 | CCCC(=O)N1CCN(C2=NS(=O)(=O)c3ccccc32)CC1 | -0.28 | 12.9 | -0.68 | 103% | 98.5% | -0.175 | 3.82
30 | O=C(Nc1sc2c(c1C(=O)O)CCCCC2)c1ccco1 | -3.7 | -9.4 | -1.32 | 88.7% | 78.5% | -0.91 | -1.46
31 | COC(=O)c1ccc2[nH]c(C)cc(=O)c2c1 | -15.1 | -24.1 | -0.51 | 99.8% | 90.9% | 1.61 | 4.64
32 | O=C(NCCNC(=O)c1ccc(Br)o1)c1ccc(Br)o1 | -7.92 | 4.26 | 1.39 | 99.1% | 105% | 0.39 | 0.1
33 | CC(C)(C)c1ccc(S(=O)(=O)N2CCCCC2C(=O)NCc2ccccn2)cc1 (configuration not stated) | -24.9 | -29 | -2.34 | 93% | 84.6% | 0.13 | 5.71
34 | Cc1ccc(-n2nc(C)c3c(C)c(CCC(=O)NCc4ccco4)c(C)nc32)cc1 | -15 | -9.24 | -3.52 | 84.7% | 75.5% | 0.985 | 4.13
35 | COc1ccc(-c2nc(C#N)c(NCCN(C)C)o2)cc1 | -5.38 | -5.11 | -0.95 | 101% | 97.5% | 0.355 | 3.09
36 | COC(=O)c1ccc(C2c3c(n[nH]c3C)C(=O)N2c2ccc(C)cc2)cc1 (configuration not stated) | 10.6 | -0.115 | 0.79 | 70.6% | 86.4% | 0.34 | 0.36
